Measured values published in ChEMBL document CHEMBL2440007, “Design, synthesis and biological evaluation of N2,N4-disubstituted-1,1,3-trioxo-2H,4H-pyrrolo[1,2-b][1,2,4,6]thiatriazine derivatives as HIV-1 NNRTIs” (Bioorg Med Chem, 2013).
pEC50, pIC50: −log10 of the molar value.

How the values were obtained:
[1] = Selectivity index, ratio of CC50 for human MT4 cells to EC50 for HIV-1 3B infected in human MT4 cells; type: toxicity, cell-based; conditions: read-out: Ratio CC50/EC50
Outline: (§1)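 Ratio CC50/EC50. Both values come from MTT viability of MT-4 cells read 5 days after infection with HIV-1 IIIB or HIV-2 ROD, or after mock infection for CC50.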

[2] = Cytotoxicity against human MT4 cells after 5 days by MTT assay; type: cell-based
Outline: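 Mock-infected MT-4 cells (6 × 10⁵ cells/mL) were exposed to serial fivefold compound dilutions. Viability was measured by MTT after 5 days.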

[3] = test system: Human immunodeficiency virus 1; assay: Antiviral activity against HIV1; type: functional, organism-based
[4] = Selectivity index, ratio of CC50 for human MT4 cells to EC50 for HIV-2 ROD infected in human MT4 cells; type: toxicity, cell-based; conditions: read-out: Ratio CC50/EC50; outline: as §1
[5] = test system: Human immunodeficiency virus 1; assay: Antiviral activity against HIV1 3B infected in human MT4 cells assessed as protection against viral-induced cytotoxicity after 5 days by MTT assay; type: functional, organism-based; conditions: Human immunodeficiency virus 1, 3B, MT4, 120 h
Outline: (§2)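 MT-4 cells were infected with HIV-1 IIIB or HIV-2 ROD stock at 100–300 CCID50 and exposed to serial fivefold compound dilutions, with untreated virus-infected and mock-infected controls. Cell viability was read by MTT after 5 days.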

[6] = test system: Human immunodeficiency virus 2; assay: Antiviral activity against HIV2 ROD infected in human MT4 cells assessed as protection against viral-induced cytotoxicity after 5 days by MTT assay; type: functional, organism-based; conditions: Human immunodeficiency virus 2, ISOLATE ROD, MT4, 120 h; outline: as §2
[7] = molecular target: Human immunodeficiency virus type 1 reverse transcriptase (Human immunodeficiency virus 1, UniProt Q72547); assay: Inhibition of HIV1 reverse transcriptase assessed as inhibition of biotinylated dUTP incorporation after 1 hr by ELISA
Outline: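 Kit-based colorimetric ELISA. HIV-1 RT was incubated with template and DIG-dUTP, biotin-dUTP and dTTP, with or without inhibitor, for 1 h at 37 °C. Product was captured on streptavidin plates for 1 h at 37 °C, then anti-DIG-POD for 1 h at 37 °C, and ABTS was developed at 25 °C. A405 was read and percent inhibition calculated.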

Structure (SMILES)	selectivity ratio [1]	CC50 at 120 h [2]	pEC50 [3]	selectivity ratio [4]	pEC50 [5]	pEC50 [6]	pIC50 [7]
N#CCN1C(=O)N(Cc2ccccc2)S(=O)(=O)c2cscc21	559	503 µM					
O=C1N(Cc2ccccc2Cl)c2cscc2S(=O)(=O)N1Cc1ccccc1	> 119	> 119 µM	8.00				
C=CCN1C(=O)N(Cc2ccccc2)S(=O)(=O)n2cccc21	> 1	> 802 µM		< 1	< 3.10	< 3.10	
Cn1ncc2c1N(Cc1ccccc1Cl)S(=O)(=O)N(Cc1ccccc1)C2=O			< 4.70				
Cn1ncc2c1S(=O)(=O)N(Cc1ccccc1)C(=O)N2Cc1ccccc1Cl			< 3.52				
CC(C)=CCN1C(=O)N(Cc2ccccc2)S(=O)(=O)n2cccc21	9	226 µM		< 1	4.60	< 3.65	
O=C1N(Cc2ccccc2)c2cccn2S(=O)(=O)N1Cc1cccc(F)c1	6	288 µM		1	4.28	< 3.49	
N#Cc1ccccc1CN1C(=O)N(Cc2cccc(F)c2)S(=O)(=O)n2cccc21	> 55	> 305 µM		1	5.25	< 3.52	4.23
O=C1N(Cc2ccccc2Cl)c2cccn2S(=O)(=O)N1Cc1cccc(F)c1	21	231 µM		< 1	4.96	< 3.58	
O=C1N(Cc2ccccc2Br)c2cccn2S(=O)(=O)N1Cc1cccc(F)c1	> 9	> 269 µM		1	4.54	< 3.57	
O=C1N(Cc2cccc(Cl)c2)c2cccn2S(=O)(=O)N1Cc1cccc(F)c1	29	208 µM		< 1	5.14	< 3.67	
O=C1N(Cc2ccc(Cl)cc2Cl)c2cccn2S(=O)(=O)N1Cc1cccc(F)c1	< 1	249 µM		1	< 3.60	< 3.56	
N#CCN1C(=O)N(Cc2cccc(F)c2)S(=O)(=O)n2cccc21	5	172 µM		< 1	4.47	< 3.73	
N#Cc1ccccc1CN1C(=O)N(Cc2cccc(Cl)c2)S(=O)(=O)n2cccc21	> 33	> 293 µM		1	5.05	< 3.53	
O=C1N(Cc2ccc(Cl)cc2Cl)c2cccn2S(=O)(=O)N1Cc1cccc(Cl)c1	< 1	251 µM		1	< 3.60	< 3.58	
O=C1N(Cc2ccccc2Cl)c2cccn2S(=O)(=O)N1Cc1cccc(Br)c1	> 14	> 260 µM		1	4.74	< 3.59	

Structure (SMILES)	selectivity ratio [1]	CC50 at 120 h [2]	pEC50 [3]	selectivity ratio [4]	pEC50 [5]	pEC50 [6]	pIC50 [7]
O=C1N(Cc2ccc(Cl)cc2Cl)c2cccn2S(=O)(=O)N1Cc1cccc(Br)c1		> 243 µM		1	< 3.61	< 3.61	
O=C1N(Cc2ccccc2)c2cccn2S(=O)(=O)N1Cc1ccccc1	5	196 µM		< 1	4.37	< 3.57	
N#Cc1ccccc1CN1C(=O)N(Cc2ccccc2)S(=O)(=O)n2cccc21	> 63	> 318 µM		1	5.29	< 3.50	4.24
N#Cc1cccc(CN2C(=O)N(Cc3ccccc3)S(=O)(=O)n3cccc32)c1	> 49	> 318 µM		1	5.19	< 3.50	
O=C1N(Cc2ccccc2Cl)c2cccn2S(=O)(=O)N1Cc1ccccc1	12	291 µM		1	4.64	< 3.51	
O=C1N(Cc2ccccc2Br)c2cccn2S(=O)(=O)N1Cc1ccccc1	8	226 µM		< 1	4.52	< 3.65	
O=C1N(Cc2cccc(Cl)c2)c2cccn2S(=O)(=O)N1Cc1ccccc1	5	196 µM		< 1	4.40	< 3.62	
O=C1N(Cc2ccc(Cl)cc2Cl)c2cccn2S(=O)(=O)N1Cc1ccccc1	< 1	218 µM		< 1	< 3.66	< 3.56	
O=C1N(Cc2ccc(F)cc2)c2cccn2S(=O)(=O)N1Cc1ccccc1	< 1	150 µM		< 1	< 3.72	< 3.82	
Cc1ccc(CN2C(=O)N(Cc3ccccc3)S(=O)(=O)n3cccc32)cc1	< 1	241 µM		< 1	< 3.62	< 3.62	
N#CCN1C(=O)N(Cc2ccccc2)S(=O)(=O)n2cccc21	< 1	180 µM		< 1	< 3.73	< 3.74	
O=C1N(C/C=C/c2ccccc2)c2cccn2S(=O)(=O)N1Cc1ccccc1		> 318 µM		1	< 3.50	< 3.50	
Nc1ccn([C@@H]2CS[C@H](CO)O2)c(=O)n1 [LAMIVUDINE]	> 47	> 87 µM		> 15	5.74	5.23	
Cc1ccnc2c1NC(=O)c1cccnc1N2C1CC1 [NEVIRAPINE]		> 15 µM					
Nc1ccn([C@H]2CC[C@@H](CO)O2)c(=O)n1 [ZALCITABINE]	> 68	> 95 µM					
